{
  "source": "ChEMBL document CHEMBL1275299",
  "about": "“Synthesis and anti-inflammatory activity of derivatives of coumarino-lignoid, cleomiscosin A and its methyl ether” (2010)",
  "format_in_all_cases": "functional",
  "key": {"[1]": {"assay": "Antiinflammatory activity in Swiss albino mouse macrophage assessed as inhibition of LPS-induced TNFalpha production at 1 ug/ml treated 30 mins before LPS challenge measured after 24 hrs by ELISA", "in_short": "(§1)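 Peritoneal macrophages from 8-week-old female Swiss albino mice, elicited by i.p. 1% peptone (1 mL) 3 days before harvest and collected by PBS (pH 7.4) lavage, were used at 2 × 10^6 live cells/mL. Cells were kept in RPMI 1640 with 10% heat-inactivated FCS and penicillin/streptomycin at 37 °C, 5% CO2. Adherent cells were kept after 2 h. Compounds were given in DMSO, with a DMSO vehicle control. LPS was 0.5 µg/mL. Cytokines were measured in supernatants by mouse sandwich ELISA kits. n = 4, Student t-test versus vehicle.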"}, "[2]": {"assay": "Antiinflammatory activity in Swiss albino mouse macrophage assessed as inhibition of LPS-induced TNFalpha production at 10 ug/ml treated 30 mins before LPS challenge measured after 24 hrs by ELISA", "in_short": "as §1"}, "[3]": {"assay": "Antiinflammatory activity in Swiss albino mouse macrophage assessed as inhibition of LPS-induced IL-6 production at 1 ug/ml treated 30 mins before LPS challenge measured after 24 hrs by ELISA", "in_short": "as §1"}, "[4]": {"assay": "Antiinflammatory activity in Swiss albino mouse macrophage assessed as inhibition of LPS-induced IL-6 production at 10 ug/ml treated 30 mins before LPS challenge measured after 24 hrs by ELISA", "in_short": "as §1"}, "[5]": {"assay": "Antiinflammatory activity in Swiss albino mouse macrophage assessed as inhibition of LPS-induced IL1-beta production at 1 ug/ml treated 30 mins before LPS challenge measured after 24 hrs by ELISA", "in_short": "as §1"}, "[6]": {"assay": "Antiinflammatory activity in Swiss albino mouse macrophage assessed as inhibition of LPS-induced IL1-beta production at 10 ug/ml treated 30 mins before LPS challenge measured after 24 hrs by ELISA", "in_short": "as §1"}},
  "data": [
    {"smiles": "COc1ccc([C@H]2Oc3c(OC)c(Br)c4ccc(=O)oc4c3O[C@@H]2CO)cc1OC", "values": [
      {"measurement": "inhibition at 1 µg/mL", "setting": "[1]", "value": 44.8, "unit": "%"},
      {"measurement": "inhibition at 10 µg/mL", "setting": "[2]", "value": 42, "unit": "%"},
      {"measurement": "inhibition at 1 µg/mL", "setting": "[3]", "value": 59.8, "unit": "%"},
      {"measurement": "inhibition at 10 µg/mL", "setting": "[4]", "value": 60, "unit": "%"},
      {"measurement": "inhibition at 1 µg/mL", "setting": "[5]", "value": 50.1, "unit": "%"},
      {"measurement": "inhibition at 10 µg/mL", "setting": "[6]", "value": 44.7, "unit": "%"}
    ]},
    {"smiles": "COc1ccc([C@H]2Oc3c(OC)c(Cl)c4ccc(=O)oc4c3O[C@@H]2CO)cc1OC", "values": [
      {"measurement": "inhibition at 1 µg/mL", "setting": "[1]", "value": 50.2, "unit": "%"},
      {"measurement": "inhibition at 10 µg/mL", "setting": "[2]", "value": 49.6, "unit": "%"},
      {"measurement": "inhibition at 1 µg/mL", "setting": "[3]", "value": 57.5, "unit": "%"},
      {"measurement": "inhibition at 10 µg/mL", "setting": "[4]", "value": 56.2, "unit": "%"},
      {"measurement": "inhibition at 1 µg/mL", "setting": "[5]", "value": 59.2, "unit": "%"},
      {"measurement": "inhibition at 10 µg/mL", "setting": "[6]", "value": 40.1, "unit": "%"}
    ]},
    {"smiles": "COc1cc([C@H]2Oc3c(OC)c(Br)c4ccc(=O)oc4c3O[C@@H]2COC(C)=O)ccc1O", "values": [
      {"measurement": "inhibition at 1 µg/mL", "setting": "[1]", "value": 54.5, "unit": "%"},
      {"measurement": "inhibition at 10 µg/mL", "setting": "[2]", "value": 54.2, "unit": "%"},
      {"measurement": "inhibition at 1 µg/mL", "setting": "[3]", "value": 60.2, "unit": "%"},
      {"measurement": "inhibition at 10 µg/mL", "setting": "[4]", "value": 52.5, "unit": "%"},
      {"measurement": "inhibition at 1 µg/mL", "setting": "[5]", "value": 55.3, "unit": "%"},
      {"measurement": "inhibition at 10 µg/mL", "setting": "[6]", "value": 58.8, "unit": "%"}
    ]},
    {"smiles": "COc1cc([C@H]2Oc3c(OC)c([N+](=O)[O-])c4ccc(=O)oc4c3O[C@@H]2COC(C)=O)ccc1OC(C)=O", "values": [
      {"measurement": "inhibition at 1 µg/mL", "setting": "[1]", "value": 70.5, "unit": "%"},
      {"measurement": "inhibition at 10 µg/mL", "setting": "[2]", "value": 67.8, "unit": "%"},
      {"measurement": "inhibition at 1 µg/mL", "setting": "[3]", "value": 87.2, "unit": "%"},
      {"measurement": "inhibition at 10 µg/mL", "setting": "[4]", "value": 82, "unit": "%"},
      {"measurement": "inhibition at 1 µg/mL", "setting": "[5]", "value": 70.4, "unit": "%"},
      {"measurement": "inhibition at 10 µg/mL", "setting": "[6]", "value": 65.3, "unit": "%"}
    ]},
    {"smiles": "O=C(O)Cc1ccccc1Nc1c(Cl)cccc1Cl", "note": "[DICLOFENAC SODIUM]", "values": [
      {"measurement": "inhibition at 1 µg/mL", "setting": "[1]", "value": 46.5, "unit": "%"},
      {"measurement": "inhibition at 1 µg/mL", "setting": "[3]", "value": 51.1, "unit": "%"},
      {"measurement": "inhibition at 1 µg/mL", "setting": "[5]", "value": 38.5, "unit": "%"}
    ]},
    {"smiles": "COc1cc([C@H]2Oc3c(OC)cc4ccc(=O)oc4c3O[C@@H]2COC(C)=O)ccc1O", "note": "[DURANTIN A]", "values": [
      {"measurement": "inhibition at 1 µg/mL", "setting": "[1]", "value": 73.3, "unit": "%"},
      {"measurement": "inhibition at 10 µg/mL", "setting": "[2]", "value": 76.2, "unit": "%"},
      {"measurement": "inhibition at 1 µg/mL", "setting": "[3]", "value": 81.9, "unit": "%"},
      {"measurement": "inhibition at 10 µg/mL", "setting": "[4]", "value": 78.3, "unit": "%"},
      {"measurement": "inhibition at 1 µg/mL", "setting": "[5]", "value": 109, "unit": "%"},
      {"measurement": "inhibition at 10 µg/mL", "setting": "[6]", "value": 74.8, "unit": "%"}
    ]},
    {"smiles": "COc1cc([C@H]2Oc3c(OC)c([N+](=O)[O-])c4ccc(=O)oc4c3O[C@@H]2CO)c([N+](=O)[O-])cc1OC", "values": [
      {"measurement": "inhibition at 1 µg/mL", "setting": "[1]", "value": 76.6, "unit": "%"},
      {"measurement": "inhibition at 10 µg/mL", "setting": "[2]", "value": 78, "unit": "%"},
      {"measurement": "inhibition at 1 µg/mL", "setting": "[3]", "value": 86.4, "unit": "%"},
      {"measurement": "inhibition at 10 µg/mL", "setting": "[4]", "value": 80.2, "unit": "%"},
      {"measurement": "inhibition at 1 µg/mL", "setting": "[5]", "value": 72, "unit": "%"},
      {"measurement": "inhibition at 10 µg/mL", "setting": "[6]", "value": 70.2, "unit": "%"}
    ]},
    {"smiles": "COc1cc([C@H]2Oc3c(OC)c([N+](=O)[O-])c4ccc(=O)oc4c3O[C@@H]2CO[N+](=O)[O-])c([N+](=O)[O-])cc1OC", "values": [
      {"measurement": "inhibition at 1 µg/mL", "setting": "[1]", "value": 64.8, "unit": "%"},
      {"measurement": "inhibition at 10 µg/mL", "setting": "[2]", "value": 60.6, "unit": "%"},
      {"measurement": "inhibition at 1 µg/mL", "setting": "[3]", "value": 81.4, "unit": "%"},
      {"measurement": "inhibition at 10 µg/mL", "setting": "[4]", "value": 79, "unit": "%"},
      {"measurement": "inhibition at 1 µg/mL", "setting": "[5]", "value": 59.1, "unit": "%"},
      {"measurement": "inhibition at 10 µg/mL", "setting": "[6]", "value": 53.3, "unit": "%"}
    ]}
  ]
}
